Tests used:
[1] = test system: MCF7; test: Photocytotoxicity against human MCF7 cells expressing low level of folate receptor assessed as cell viability incubated for 24 hrs followed by halogen light illumination measured after 20 mins by MTT assay; assay type: functional, cell-based
How it was run: (§1)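 Cells seeded at about 1 × 10^4 (KB) or 2 × 10^4 (MCF-7) per well, grown overnight, then exposed to serial dilutions in folic acid free RPMI 1640. Dilutions came from 1.6 mM DMF stocks taken to 80 μM with aqueous Tween 80. After PBS rinse and fresh medium, cells were illuminated (halogen lamp, λ > 610 nm, 40 mW cm−2, 20 min, 48 J cm−2) and kept overnight at 37 °C. Read by MTT (3 h) with SDS/isopropanol solubilisation and A540. Viability is relative to wells without compound; three experiments in quadruplicate, mean ± SEM.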

[2] = test system: KB; test: Photocytotoxicity against human KB cells overexpressing folate receptor assessed as cell viability incubated for 24 hrs followed by halogen light illumination measured after 20 mins by MTT assay; assay type: functional, cell-based; how it was run: as §1
[3] = test system: MCF7; test: Selectivity ratio of IC50 for human MCF7 cells expressing low level of folate receptor to IC50 for human KB cells overexpressing folate receptor; assay type: functional; how it was run: as §1
[4] = test system: KB; test: Cellular uptake in human KB cells overexpressing folate receptor at 1 uM after 24 hrs by bright field microscopy-based fluorescence assay; assay type: ADME, cell-based
How it was run: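 About 2 × 10^5 KB cells grown overnight on coverslips, then exposed to conjugate (1.0 μM) in folic acid free medium for 24 h at 37 °C. PBS rinse; confocal imaging with 633 nm He-Ne excitation and emission collected at 650−750 nm. Mean intracellular fluorescence taken over 50 cells per sample, reported as mean ± SD.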

[5] = test system: KB; test: Cellular uptake in human KB cells overexpressing folate receptor at 5 uM after 24 hrs by bright field microscopy-based fluorescence assay; assay type: ADME, cell-based
How it was run: (§2)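 KB or MCF-7 cells (about 2 × 10^5 on coverslips, overnight at 37 °C, 5% CO2) incubated 24 h with 5.0 μM conjugate in folic acid free medium. PBS rinse; inverted microscope with 630 nm excitation, emission collected above 660 nm. Mean intracellular fluorescence from 24 cells per sample (mean ± SD), compared between the two lines.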

[6] = Cellular uptake in lysosome of human KB cells overexpressing folate receptor at 1 uM after 24 hrs by lyso-tracker DND 26-based confocal microscopic analysis; assay type: ADME, cell-based
How it was run: (§3)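 KB cells (about 1 × 10^5 on coverslips, overnight at 37 °C, 5% CO2) given conjugate at 1 μM in folic acid free medium for 24 h. Then 15 min with Lyso-Tracker Green DND 26 (4.0 μM in medium), Mito-Tracker Green FM (0.2 μM in medium) or ER-Tracker Green (1.0 μM in PBS). PBS rinse; confocal imaging with 488 nm argon and 633 nm He-Ne lasers.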

[7] = test system: KB; test: Photocytotoxicity against human KB cells overexpressing folate receptor assessed as cell viability at IC50 incubated for 24 hrs followed by halogen light illumination measured after 20 mins by MTT assay in presence of free folic acid; assay type: functional
[8] = test system: MCF7; test: Cytotoxicity against human MCF7 cells expressing low level of folate receptor assessed as cell viability at 80 uM after 24 hrs by MTT assay in absence of halogen light; assay type: cell-based; conditions: mcf7, 24 h
[9] = Cellular uptake in mitochondria of human KB cells overexpressing folate receptor at 1 uM after 24 hrs by mito-tracker green FM-based confocal microscopic analysis; assay type: ADME; how it was run: as §3
[10] = test system: MCF7; test: Cellular uptake in human MCF7 cells expressing low level of folate receptor at 5 uM after 24 hrs by bright field microscopy-based fluorescence assay; assay type: ADME, cell-based; conditions: mcf7, 24 h; how it was run: as §2
[11] = Induction of singlet oxygen formation in DMF assessed as photodegradation of DPBF at 4 uM; assay type: physicochemical
How it was run: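 Singlet oxygen generation measured in DMF with 1,3-diphenylisobenzofuran as scavenger. Scavenger photodegradation followed as the fall in absorbance at 415 nm over time, with ZnPc as the reference.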

[12] = Cellular uptake in endoplasmic reticulum of human KB cells overexpressing folate receptor at 1 uM after 24 hrs by ER-tracker green based-confocal microscopic analysis; assay type: ADME, cell-based; how it was run: as §3
[13] = test system: KB; test: Cytotoxicity against human KB cells overexpressing folate receptor assessed as cell viability at 80 uM after 24 hrs by MTT assay in absence of halogen light; assay type: cell-based
[14] = Ratio of cellular uptake in human KB cells to human MCF7 cells at 5 uM after 24 hrs; assay type: ADME, cell-based; conditions: mcf7, 24 h; how it was run: as §2

Compound: C#CCOCCOCCOCCOc1ccc(C2=C3C(C)=C(I)C(/C=C/c4ccc(OCCOCCOCCOC)cc4)=[N+]3[B-](F)(F)n3c(/C=C/c4ccc(OCCOCCOCCOC)cc4)c(I)c(C)c32)cc1
- IC50 [1]: 0.06 µM
- IC50 [2]: 0.02 µM
- Ratio IC50 [3]: 3

Compound: COCCOCCOCCOc1ccc(/C=C/C2=[N+]3C(=C(c4ccc(OCc5cn(CCOCCOCCNC(=O)CC[C@H](NC(=O)c6ccc(NCc7cnc8nc(N)[nH]c(=O)c8n7)cc6)C(=O)O)nn5)cc4)c4c(C)c(I)c(/C=C/c5ccc(OCCOCCOCCOC)cc5)n4[B-]3(F)F)C(C)=C2I)cc1
- Drug uptake [4]: Active
- Drug uptake [5]: Active
- Drug uptake [6]: Active
- Activity [7]: 94%
- Activity [8]: Non-toxic
- IC50 [1]: 2.56 µM
- Drug uptake [9]: Not Active
- Drug uptake [10]: Not Active
- Activity [11]: Active
- IC50 [2]: 0.06 µM
- Drug uptake [12]: Active
- Activity [13]: Non-toxic
- Ratio [14]: 5
- Ratio IC50 [3]: 43

Compound: COCCOCCOCCOc1ccc(/C=C/C2=[N+]3C(=C(c4ccc(OCCOCCOCCOCc5cn(CCOCCOCCNC(=O)CC[C@H](NC(=O)c6ccc(NCc7cnc8nc(N)[nH]c(=O)c8n7)cc6)C(=O)O)nn5)cc4)c4c(C)c(I)c(/C=C/c5ccc(OCCOCCOCCOC)cc5)n4[B-]3(F)F)C(C)=C2I)cc1
- Drug uptake [4]: Active
- Drug uptake [6]: Active
- Activity [8]: Non-toxic
- IC50 [1]: 1 µM
- Activity [11]: Active
- IC50 [2]: 0.18 µM
- Drug uptake [12]: Active
- Activity [13]: Non-toxic
- Ratio IC50 [3]: 6

Compound: Nc1nc(=O)c2nc(CNc3ccc(C(=O)N[C@@H](CCC(=O)O)C(=O)O)cc3)cnc2[nH]1 [FOLIC ACID]
- IC50 [2]: 0.5 µM
